Most compounds without a hit are left out; they make up all but 5.8% or so of the library.
Pf Dd2 growth: inhibitors of Plasmodium falciparum Dd2 growth. activity change, % at 10 µM. hit rate 2.3% among 94,000. P. falciparum Dd2 growth, SYBR Green, 72 h; active compounds read low; in the data active means activity change below about -80%; inconclusive means no clear call, values can overlap the other calls
IDH1 R132H inh: IDH1 R132H (human) inhibition; IDH1 R132H reductase, diaphorase/resazurin fluorescence, 60 min; O75874; inhibition, % at 10 µM; AID 624101; hit rate 0.18% among 70,000; in the data active means inhibition above about 34%; inconclusive means no clear call, values can overlap the other calls; inactive means below about 11%;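 further: 0% = DMSO and 100% = no enzyme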
Target sequence (O75874 whole entry R132H): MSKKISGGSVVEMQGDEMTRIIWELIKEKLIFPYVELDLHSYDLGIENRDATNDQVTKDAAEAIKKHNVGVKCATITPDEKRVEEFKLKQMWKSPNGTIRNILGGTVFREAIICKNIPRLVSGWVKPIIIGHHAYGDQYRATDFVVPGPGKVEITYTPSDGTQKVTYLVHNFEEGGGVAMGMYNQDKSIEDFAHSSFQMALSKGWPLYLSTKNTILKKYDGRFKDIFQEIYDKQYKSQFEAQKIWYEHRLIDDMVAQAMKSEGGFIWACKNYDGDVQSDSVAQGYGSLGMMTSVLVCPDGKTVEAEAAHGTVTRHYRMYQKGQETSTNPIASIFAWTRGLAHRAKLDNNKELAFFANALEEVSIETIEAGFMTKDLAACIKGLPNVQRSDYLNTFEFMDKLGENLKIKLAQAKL
KDM4C inh: KDM4C (human) demethylase inhibition; Q9H3R0; GST-KDM4C 2-372, H3K9me3 peptide, LANCE TR-FRET; inhibition, % at 12.5 µM; hit rate 0.15% among 96,000; AID 720574;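 active means mean replicate inhibition above about 25%, with at least 55% of replicates also reaching it, limit read from the data, passing the limit was not always enough; inconclusive means only one of those two conditions met; inactive means neither condition met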
Target sequence (Q9H3R0 2-372 limits assumed): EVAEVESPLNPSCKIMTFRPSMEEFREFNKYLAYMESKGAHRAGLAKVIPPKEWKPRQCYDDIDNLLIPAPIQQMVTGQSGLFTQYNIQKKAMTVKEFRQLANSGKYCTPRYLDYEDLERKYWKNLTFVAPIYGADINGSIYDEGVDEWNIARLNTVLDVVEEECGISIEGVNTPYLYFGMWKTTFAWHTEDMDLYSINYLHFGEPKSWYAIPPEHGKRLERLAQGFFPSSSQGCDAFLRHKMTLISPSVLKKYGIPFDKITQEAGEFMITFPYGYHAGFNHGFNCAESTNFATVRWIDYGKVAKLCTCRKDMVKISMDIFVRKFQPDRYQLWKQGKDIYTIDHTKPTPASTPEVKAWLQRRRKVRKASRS
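Assay system: GST-GASC-1 enzyme fragment 2-372 | Amount: 10 nM enzyme | Medium: HEPES buffer, pH 7.5, plus ascorbate | Reagent: H3K9me3 peptide substrate, Fe(II), 2-oxoglutarate | Doses: Single-point compound screen | Incubation: 30 min demethylation and 1 h detection at room temperature | Measured by: LANCE TR-FRET, excitation 340 nm, emissions 618 and 671 nm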
T cruzi growth-1: inhibitors of T. cruzi proliferation | T. cruzi beta-gal in NIH3T3, GalScreen luminescence, 90 h | inhibition, % at 8.34 µM | hit rate 5.9% among 77,000 | AID 624255;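 active means mean inhibition above about 93%, with at least 55% of replicates each passing it, limit read from the data, passing the limit was not always enough; inconclusive means only one of those two conditions holds; inactive means neither condition holds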
T cruzi growth-2: inhibitors of T. cruzi proliferation; hit rate 72% among 5,600; T. cruzi beta-gal in NIH3T3, GalScreen luminescence, 90 h; shares compounds with T cruzi growth-1; AID 651739; inhibition, % at 8.35 µM;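 active means mean replicate inhibition above about 95% and at least 55% of replicates individually reaching it, limit read from the data; inconclusive means only one of the two criteria is met; inactive means neither criterion is met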
T cruzi growth-3: Trypanosoma cruzi proliferation inhibition | T. cruzi beta-gal in NIH3T3, GalScreen luminescence, 90 h | AID 651740 | hit rate 21% among 5,600 | inhibition, % at 2.09 µM | shares compounds with T cruzi growth-1;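 active means mean inhibition above about 95%, with at least 55% of replicates also reaching it, limit read from the data; inconclusive means meets just one of the two conditions; inactive means meets neither condition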;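 further: plate controls were neutral control median for no effect and positive control median for full effect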
3T3 cytotox: cytotoxicity in mouse NIH/3T3 fibroblasts | shares compounds with T cruzi growth-1 | NIH/3T3 viability, CellTiter-Glo ATP luminescence, 90 h | cytotoxicity (signal decrease), % at 8.35 µM | hit rate 14% among 5,600 | AID 651742;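 active means mean signal decrease across replicates above about 35% based on untreated-well scatter, with enough replicates individually passing, limit read from the data; inconclusive means no rule stated though some were filed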;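 further: 0% = median of neutral control wells and 100% = median of positive control wells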
NIH3T3 tox 2: cytotoxicity in mouse NIH/3T3 fibroblasts | shares compounds with T cruzi growth-1 | NIH/3T3 viability, CellTiter-Glo ATP luminescence, 90 h | inhibition, % at 24.9 µM | hit rate 56% among 5,600 | AID 651744;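 active means mean loss of cell viability signal at or above a set limit, and enough replicates individually reaching it; inconclusive means meets only the mean limit or only the replicate share; inactive means meets neither condition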;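 further: 0% = median of neutral control wells and 100% = median of positive control wells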
The depositor's hits bear a star; u = inconclusive; x = not tested or not shown.

SMILES	Pf Dd2 growth	IDH1 R132H inh	KDM4C inh	T cruzi growth-1	T cruzi growth-2	T cruzi growth-3	3T3 cytotox	NIH3T3 tox 2
C[C@H]1CCCCO[C@@H](CN(C)S(=O)(=O)c2cccs2)[C@@H](C)CN([C@@H](C)CO)C(=O)c2cc(NC(=O)Nc3ccc(F)cc3)ccc2O1	-44.6	-1.9	-0.5	98.5*	108.8*	58.8	17.6	27.3*
CN1c2ccc(-c3ccc(F)cc3)cc2[C@@H]2[C@@H](CCN2C(=O)Cc2cccnc2)[C@@H]1CO	-62.6	x	-0.1	u	106.4*	62.3	-13.4	-6.3
COCC(=O)N1[C@H](CO)[C@@H](c2ccc(C#CCC3CCCC3)cc2)[C@@H]1C#N	-8.7	x	-0.8	59.6	x	x	x	x
COc1ccccc1NC(=O)C1=C(C)NC(SCC(N)=O)=C(C#N)C1c1ccccc1 (configuration not stated)	x	-0.4	x	x	x	x	x	x
COCC#Cc1ccc2c(c1)O[C@@H](CN(C)Cc1ccccc1)[C@H](C)CN([C@H](C)CO)S2(=O)=O	-70.1	-1.2	-3.7	108.5*	92.9	44.6	53.2*	105.5*
CCC(=O)N1C[C@H]2[C@@H](c3ccccc31)[C@@H](CO)N2C(=O)CC	-21.3	x	-1.3	60.1	x	x	x	x
Cc1ccc(S(=O)(=O)N(C)C[C@H]2Oc3c(NC(=O)Nc4ccccc4)cccc3C(=O)N([C@H](C)CO)C[C@H]2C)cc1	-36.9	0.3	-0.1	100.8*	u	19.8	5.9	47.8*
C[C@@H]1CN([C@@H](C)CO)C(=O)Cc2cc(NC(=O)Cc3cn(C)c4ccccc34)ccc2O[C@@H]1CN(C)Cc1ccc(Cl)c(Cl)c1	-39.2	x	-0.8	82.4	x	x	x	x
C[C@@H]1CCCCO[C@H](CN(C)C(=O)C2CCCCC2)[C@H](C)CN([C@H](C)CO)C(=O)c2cc(NC(=O)Nc3cccc4ccccc34)ccc2O1	-89.5*	x	-1.4	116.9*	105.1*	112.8*	-27.9	-17.7
Cc1cccc(NC(=O)CSc2nnc(-c3cccs3)n2-c2ccccc2)c1	x	-0.2	x	x	x	x	x	x
N#C[C@H]1[C@@H](c2ccc(C3=CCCCC3)cc2)[C@H](CO)N1S(=O)(=O)c1ccccc1	-22.1	x	-2.2	96.6*	96.7*	85.6	41.0*	99.8*
C[C@H](CO)N1C[C@H](C)[C@H](CN(C)C(=O)Nc2ccc(F)cc2)Oc2cc(/C=C/c3ccccc3)ccc2S1(=O)=O	-78.5	-0.9	x	122.4*	99.1*	105.1*	11.6	36.5*
O=C(CSc1nnc(-c2ccncc2)n1-c1ccccc1)NC1CCCCC1	x	0.0	x	x	x	x	x	x
C[C@@H]1CN([C@@H](C)CO)S(=O)(=O)c2ccc(-c3ccc(C(=O)N(C)C)cc3)cc2O[C@@H]1CN(C)Cc1ccc2c(c1)OCO2	-47.8	-0.1	-1.0	u	89.9	81.4	26.4	92.3*
COC(=O)c1ccccc1NC(=O)CC1Sc2ccc(C(F)(F)F)cc2NC1=O (configuration not stated)	x	0.2	x	x	x	x	x	x
C[C@H](CO)N1C[C@H](C)[C@@H](CN(C)Cc2ccc(-c3ccccc3)cc2)Oc2ccc(NC(=O)C3CC3)cc2CC1=O	-19.4	1.4	-2.4	104.7*	105.7*	76.6	10.0	104.6*
COC(=O)c1ccccc1NC(=O)CN(C)S(=O)(=O)c1cc(Cl)ccc1Cl	x	0.0	x	x	x	x	x	x
C[C@H]1CN([C@@H](C)CO)S(=O)(=O)c2ccc(C#CCN(C)C)cc2O[C@@H]1CN(C)Cc1ccccc1	-43.6	1.4	4.9	108.3*	105.0*	93.1	31.4	104.6*
C[C@@H]1CN([C@H](C)CO)C(=O)c2cccc(NS(=O)(=O)c3ccc(Cl)cc3)c2O[C@H]1CN(C)Cc1ccc(Oc2ccccc2)cc1	-59.1	-1.1	3.0	u	109.6*	64.2	-12.2	24.4
COc1ccc2c3c([nH]c2c1)[C@H](CO)N(C(=O)Nc1ccc(F)cc1)CC31CCN(S(=O)(=O)c2cccc(C)c2)CC1	-82.6*	x	0.7	x	x	x	x	x
CCOc1ccc(NC(=O)CSc2nnc(-c3cccs3)n2C)cc1	x	0.6	x	x	x	x	x	x
Cc1ccc(S(=O)(=O)N(C)C[C@@H]2OCCCC[C@H](C)Oc3ccc(NS(=O)(=O)c4ccc(F)cc4)cc3C(=O)N([C@H](C)CO)C[C@H]2C)cc1	-76.3	1.5	-1.2	107.0*	107.5*	90.5	0.8	55.1*
C[C@H]1CN([C@@H](C)CO)S(=O)(=O)c2ccc(/C=C/c3ccccc3)cc2O[C@@H]1CN(C)C(=O)Nc1cccc(F)c1	-19.2	2.2	0.6	125.3*	95.1*	100.3*	u	47.1*
O=S(=O)(Cc1ccccc1)N1CCCCN2[C@H](CO)[C@@H](c3ccc(-c4ccccc4)cc3)[C@@H]2C1	-24.0	x	-1.1	114.1*	102.1*	103.2*	u	101.1*
O=C(C[C@H]1C=C[C@H](NS(=O)(=O)c2ccc(F)cc2)[C@H](CO)O1)N1CCC(Cc2ccccc2)CC1	1.0	-0.2	1.2	u	106.9*	-15.1	-18.1	15.7
SMILES	Pf Dd2 growth	IDH1 R132H inh	KDM4C inh	T cruzi growth-1	T cruzi growth-2	T cruzi growth-3	3T3 cytotox	NIH3T3 tox 2
CCCC#Cc1cnc2c(c1)C(=O)N([C@H](C)CO)C[C@@H](C)[C@H](CN(C)Cc1cccnc1)O2	-27.7	-0.1	-0.3	6.8	x	x	x	x
C[C@H](CO)N1C[C@H](C)[C@H](CN(C)Cc2ccc(-c3ccccc3)cc2)Oc2ccc(NC(=O)Nc3ccc4c(c3)OCO4)cc2CC1=O	-4.9	1.9	-1.2	64.6	x	x	x	x
COc1c(O[C@@H]2O[C@H](C(=O)O)[C@@H](O)[C@H](O)[C@H]2O)cc2oc(-c3ccccc3)cc(=O)c2c1O	x	-0.8	x	x	x	x	x	x
C[C@@H]1CN([C@H](C)CO)C(=O)c2cc(NC(=O)Nc3cccc4ccccc34)ccc2O[C@@H](C)CCCCO[C@@H]1CN(C)Cc1ccc(C(F)(F)F)cc1	-86.8*	x	-5.1	u	101.8*	108.0*	7.7	-3.4
Cc1ccc(OCC(=O)NC(=S)Nc2cc(C(=O)O)ccc2C)cc1	x	1.2	x	x	x	x	x	x
COc1ccc(S(=O)(=O)N2CCCCN3[C@@H](CO)[C@H](c4ccc(C#CC(C)C)cc4)[C@@H]3C2)cc1	-31.6	x	1.6	103.6*	97.5*	84.8	46.3*	104.4*
C[C@H](CO)N1C[C@H](C)[C@@H](CN(C)Cc2ccc(C(=O)O)cc2)Oc2c(NC(=O)Nc3ccccc3)cccc2C1=O	-2.6	x	1.4	x	x	x	x	x
C[C@H](CO)N1C[C@H](C)[C@@H](CN(C)C(=O)CC2CC2)Oc2cc(C#CCN(C)C)ccc2S1(=O)=O	-18.7	0.2	0.0	96.2*	97.8*	90.4	-5.8	11.7
CCC(=O)N1CC[C@@H]2[C@H]1c1cc(-c3ccccc3)ccc1N(C)[C@H]2CO	-5.1	x	2.4	35.6	x	x	x	x
C[C@@H]1CN([C@H](C)CO)S(=O)(=O)c2ccc(C#CC3CC3)cc2O[C@H]1CN(C)C(=O)c1ccncc1	-50.1	-0.3	5.3	92.7	x	x	x	x
COCCNS(=O)(=O)c1ccc(Cl)c(Cl)c1OC	x	-0.7	x	x	x	x	x	x

Assay outcomes from PubChem.
